Assays:
Cytochrome P450 1A1 = biological target: T1, Cytochrome P450 1A1 (Homo sapiens, UniProt P04798); assay: Inhibition of human CYP1A1 expressed in human HEK293 cells using 7-ethoxyresorufin as substrate preincubated for 30 mins followed by substrate additon and measured after 60 mins by fluorescence based assay; format: cell-based
T1 sequence (P04798 whole entry): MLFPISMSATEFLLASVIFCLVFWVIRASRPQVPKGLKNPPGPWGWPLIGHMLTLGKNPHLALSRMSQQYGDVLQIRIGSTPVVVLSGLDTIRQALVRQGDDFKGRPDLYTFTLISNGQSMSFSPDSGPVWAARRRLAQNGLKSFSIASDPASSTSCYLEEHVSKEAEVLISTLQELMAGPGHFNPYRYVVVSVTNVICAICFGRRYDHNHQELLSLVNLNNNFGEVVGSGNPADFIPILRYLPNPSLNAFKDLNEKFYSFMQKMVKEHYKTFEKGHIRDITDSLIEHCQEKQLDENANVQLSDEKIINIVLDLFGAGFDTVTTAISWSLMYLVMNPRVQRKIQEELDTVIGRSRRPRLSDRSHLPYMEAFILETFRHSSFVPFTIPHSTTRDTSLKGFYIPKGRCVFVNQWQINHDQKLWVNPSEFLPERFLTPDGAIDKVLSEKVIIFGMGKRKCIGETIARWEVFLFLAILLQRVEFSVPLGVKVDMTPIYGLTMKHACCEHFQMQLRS
Summary of the method: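 The assay used live recombinant human HEK293 cells grown in suspension, each cell line expressing a single CYP (CYP1A1 or CYP1B1). Percent inhibition was read at 10 μM, and IC50 values were determined. Values are mean ± SD of three independent experiments. Alpha-naphthoflavone served as the reference inhibitor.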

Homo sapiens [1] = species on record: Homo sapiens; assay: Selectivity ratio IC50 for inhibition of human CYP1A2 expressed in sacchrosomes toIC50 for Inhibition of CYP1A1 expressed in sacchrosomes
Homo sapiens [2] = species on record: Homo sapiens; assay: Selectivity ratio IC50 for inhibition of human CYP1B1 expressed in sacchrosomes toIC50 for Inhibition of CYP1A1 expressed in sacchrosomes

| Compound | IC50 (Cytochrome P450 1A1) [nM] | Ratio IC50 (Homo sapiens [1]) | Ratio IC50 (Homo sapiens [2]) |
| --- | --- | --- | --- |
| O=c1cc(-c2ccccc2)oc2c1ccc1occc12 [LANCEOLATIN B] | 20 |  |  |
| COc1c(-c2ccc3c(c2)OCO3)oc2c(ccc3occc32)c1=O [PONGAPIN] | 20 | 13 | 52 |
